From PubChem
HSF1 inhib – HSF1 inhibition. NIH3T3-HGL HSE-luciferase, MG132-induced, luminescence 8 h; stronger effect = lower value. activity change, negative = inhibition, % at 7.5 µM (by protocol). hit rate 0.77% among 300,000. AID 2098;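 active = more than half of replicate wells show activity change below -50%, luminescence cut by over half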;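 also: luciferase reports HSF-1 transcriptional activity via heat shock element; 0% = median of DMSO wells and -100% = zero luminescence signal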
HIF act – HIF pathway transcriptional activation; U2OS HRE-luciferase reporter, luminescence; normalized: DMSO 0%, desferrioxamine 100%; activation, % at 7.5 µM (by protocol); hit rate 0.32% among 300,000; AID 1910;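 active = mean activation of at least 10% of the iron chelator positive control signal, with at least half of replicates also reaching 10%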
Calb FLC – C. albicans growth modulation with fluconazole; AID 1979; hit rate 0.57% among 300,000; C. albicans CaCi-2 + fluconazole, Alamar Blue growth, 48 h; growth inhibition, % (no concentration beside the values);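 active = growth inhibition above about 58% in most replicates, limit read from the data, passing the limit was not always enough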;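 also: all wells also contain fluconazole at 8 µg/ml as a sub-toxic cotreatment; 0% = median of DMSO wells and 100% = median of geldanamycin control wells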
T cruzi inh – T. cruzi replication inhibition. T. cruzi beta-gal in NIH3T3, luminescence, 90 h. inhibition, % (concentration not given with the values). hit rate 1.4% among 300,000;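 active = mean inhibition across valid replicates above about 55%, limit read from the data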;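 also: signal also drops with host cell toxicity which is not excluded here; 0% = plate median of DMSO wells and 100% = zero luminescence signal; higher percent means less beta-gal luminescence so fewer parasites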
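System: mouse NIH/3T3 fibroblasts infected with β-gal-expressing T. cruzi Tulahuen C4 / Input: NIH/3T3 cells, 5,000 per well / Buffer or medium: Low-serum DMEM with 2% FBS / Probe or stimulus: 5000 reporter trypomastigotes per well / Schedule: ≥90 h infection period, 3 h prior cell attachment / Measured by: GalScreen luminescence, 60 min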
HSF-1 act – increases HSF-1 driven luciferase reporter signal; activation, % at 9 µM; hit rate 1.7% among 300,000; NIH3T3-HGL HSF-1 luciferase reporter, MG132, 8 h; 100% = twice DMSO control signal;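 active = mean replicate activation of at least 50% with a set share of replicates each reaching 50%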;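 also: 0% = median of the neutral control wells and 100% = twice that signal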
* = called active by the depositor; ? = inconclusive; · = no result shown. Only some compounds are listed: those with a hit (about 4.4% of all), similar ones and a draw of the others.

SMILES	HSF1 inhib	HIF act	Calb FLC	T cruzi inh	HSF-1 act
COc1ccc(-c2cc(C(=O)NCc3cccs3)no2)cc1	14	2	-1	0	22
Cn1c(=O)oc2cc(S(=O)(=O)NCCC(=O)NCc3ccc(F)cc3)ccc21	-1	-1	18	-12	-7
Cc1cccc(N2CCN(c3cccc(C)c3)C2c2cccnc2)c1	37	1	?	66*	67*
CCc1cc2c(=O)[nH]c(-c3ccccn3)nc2s1	133	11*	20	60*	215*
CCOc1ccccc1N1C(=O)CN(Cc2ccc(OC)c(OC)c2)C1=S	-5	-20	-11	18	0
Cc1ccc(C)c(NC(=S)NNC(=O)c2cc3c(s2)CCC(C)C3)c1 (stereo not drawn)	-1	0	1	-4	-3
CCOc1cc(/C=N/NC(=O)c2ccc3c(c2)OCCO3)cc(Br)c1O	-73*	2	-8	6	-74
N=c1occ(C(=O)c2cc(F)ccc2O)cc1C(=O)NC1CCCCC1	-4	0	30	5	12
OC(CNc1ccccc1)COc1ccc(OCC(O)CNc2ccccc2)cc1 (stereo not drawn)	-10	1	13	63*	-10
CC1(C)c2cc(O)ccc2OC1N1CCOCC1 (stereo not drawn)	21	3	0	-12	?
O=C1/C(=C/c2ccc(O)c(O)c2)SC(=S)N1Nc1ccccc1	7	1	114*	-29	27
Cc1cccc(OCC(=O)Nc2nc3ccc([N+](=O)[O-])cc3s2)c1	11	·	?	-6	9
CCN(CC)CCNS(=O)(=O)c1ccc2c3c(cccc13)C(=O)N2	-6	0	2	-9	-7
COc1cc2ccccc2cc1C(=O)Nc1ccc(C)cc1	21	11*	20	-4	39
O=[N+]([O-])c1ccc(N2CCN(S(=O)(=O)c3ccc(Cl)cc3)CC2)cc1NCc1cccnc1	21	0	8	60*	30
CCOC(=O)Cc1csc(SCC(=O)Nc2cccc(Cl)c2)n1	19	0	-27	-22	58*
Cc1cc(C(=O)CSc2nnc3ccccn23)c(C)n1-c1ccccc1	-81*	-6	5	14	-85
O=[N+]([O-])c1ccc(/C=C/C2=NN(c3ccccc3)C(c3ccco3)C2)o1 (stereo not drawn)	5	1	-3	61*	6
O=C(N1CCCCC1)C1(S(=O)(=O)c2ccccc2)CC=CC1	3	1	-11	-11	8
COCCN(CC1CCCN(C2Cc3ccccc3C2)C1)C(=O)CSC (stereo not drawn)	-13	4	-3	33	-9
CCn1nc(C)c(CNC(=O)CC2C(=O)NCCN2CC(C)(C)C)c1C (stereo not drawn)	-8	0	-4	-4	-6
Brc1ccc(OCc2cn3ccccc3n2)cc1	53	0	-2	-10	83*
CCNC(=O)c1ccc(NS(=O)(=O)c2ccc3[nH]c(=O)[nH]c3c2)cc1	-13	0	-10	-18	-14
Cc1oc(-c2ccccc2)nc1CS(=O)CC(=O)NC1CCCCCC1 (stereo not drawn)	6	1	6	-16	25
C=CSc1sc(Cl)c(N2CCOCC2)c1[N+](=O)[O-]	8	0	-1	-12	3
SMILES	HSF1 inhib	HIF act	Calb FLC	T cruzi inh	HSF-1 act
CCc1ccc(N=c2c([N+](=O)[O-])nn(-c3ccccc3)n2O)cc1	4	0	-8	56*	1
O=C(N/N=C/c1sc(N2CCOCC2)nc1-c1ccccc1)c1cccc(S(=O)(=O)N2CCCC2)c1	0	-1	88*	77*	-6
Cc1ccc(CNC(=O)CS(=O)(=O)Cc2nc(-c3ccc(C)cc3)oc2C)cc1	-5	-1	18	9	-8
COc1c(C)cc(C(=O)C2CCCN(Cc3ccc(Oc4ncccn4)cc3)C2)cc1C (stereo not drawn)	3	-1	3	33	13
O=C(c1cn(CC(=O)N2CCCCC2)c2ccccc12)C1CC1	38	0	-12	-2	62*
O=C(CCNC(=O)c1ccc([N+](=O)[O-])cc1)Nc1nccs1	-1	0	0	12	-18
O=S(=O)(Nc1ccccc1O)c1ccc(-c2ccccc2)cc1	59	0	8	-4	65*
CCOC(=O)C1C(=O)OC(C)(C)C1C(C)C(=O)c1ccc(C)cc1C (stereo not drawn)	15	0	-14	-6	56*
O=C(CCC(=O)Nc1ccccc1)NNC(=O)COc1ccccc1	3	0	3	-22	3
Cc1ccc(-n2cc(CN3CCN(Cc4nccn4C)CC3)c(-c3ccc(F)cc3)n2)cc1	32	0	-43	18	55*
Cc1occc1C(=O)Nc1cccc2ccccc12	57	4	-3	-10	73*
COc1ccc2c(c1)CCc1sc(NC(=O)c3ccco3)nc1-2	26	3	37	-6	32
CCOC(=O)C1=NN(c2ccc(Cl)cc2)C(=O)C1	14	2	-12	-3	13
Cc1ccc(NC(=S)NC(=O)C2CCCC2)cc1C	10	5	0	-15	18
O=C(Nc1cccc(C(=O)N2CCCCC2)c1)c1ccc(Cl)cc1	-2	1	-5	11	-10
Cc1ccccc1CO/N=C/c1[nH]ncc1Br	-85*	0	-3	5	-89
CCc1nnc(NC(=O)CSc2nnc(-c3ccc(O)cc3)n2C)s1	-2	0	-6	-2	-1
CSc1nc(C)cc(C)c1C#N	6	103*	-2	-21	0
O=C(CCC1CCCN(C(=O)c2ccc3c(c2)OCO3)C1)NCc1ccc(F)c(F)c1 (stereo not drawn)	18	0	-22	0	32
Cc1cccc(C)c1NC(=O)c1cn(-c2ccccc2)nc1-c1ccccc1	-11	0	-2	-14	-21
CCOc1ccccc1CN1CCN(Cc2ccc(C)o2)CC1CCO (stereo not drawn)	-12	0	-27	4	10
CN1CCN(C(c2ccccn2)c2cc(Cl)c3cccnc3c2O)CC1 (stereo not drawn)	-13	7	101*	?	-19
COc1ccc2c(c1)-c1nc(/N=C/c3c(O)ccc4ccccc34)sc1CC2	39	-5	-1	-2	63*
COc1ccc(-c2cc3nc(C)c(CCC(=O)NCc4ccc(F)cc4)c(C)n3n2)c(OC)c1	14	0	-31	60*	27
CCOC(=O)C(C(=O)OCC)C(Nc1cccc(Br)c1)c1ccccc1 (stereo not drawn)	182	0	4	-44	203*
CN1CCN(c2ccc(S(=O)(=O)N3CCCCC3)cc2NC(=O)Cc2ccc(Cl)cc2)CC1	-4	0	-2	23	20
O=[N+]([O-])c1cccc(-c2cn(-c3ccccc3)c(=S)[nH]2)c1	33	2	5	2	74*
